Assay results of several laboratories.
Protocols differ between the studies behind these lines.
Target: Insulin-like growth factor 1 receptor (IGF1R, Homo sapiens, UniProt P08069)

CCCCC(=O)Nc1ccc(-c2ccc3ncn(CCC)c(=O)c3c2)cn1  remaining binding (binding; competition with immobilised ligand; 0.5 µM): 98%
CC#CC(=O)N1CCC[C@H]1c1nc(-c2ccc(C(=O)Nc3ccccn3)cc2)c2c(N)nccn12  inhibition (enzyme activity; inhibitor; 1 µM): 3%
N#Cc1ccc(NC(=O)Nc2ccccc2)cc1  remaining binding (cell-free assay; competition with immobilised ligand; 25 µM): 100%
CN1CCN(C(=O)c2ccc(NC(=O)Nc3ccc(N(C)c4ccnc(Nc5ccc(CS(C)(=O)=O)cc5)n4)cc3)cc2)CC1  remaining binding (binding; 1 µM): 100%
COc1ccc2oc(-c3ccc4nc(N)oc4c3)c/c(=N\c3ccccc3NC(=O)CCN)c2c1  remaining binding (binding; 1 µM): 93%
C1=C/COCc2cc(ccc2OCCN2CCCC2)Nc2nccc(n2)-c2cccc(c2)COC/1  remaining binding (binding; 0.1 µM): 83%
C#Cc1cnc(Nc2ccnc(CO)c2)nc1Nc1ccccc1S(C)(=O)=NC#N (stereo not drawn)  remaining signal (cell-free assay; 1 µM): 36%
C=CC(=O)N1CCC([C@@H]2CCNc3c(C(N)=O)c(-c4ccc(Oc5ccccc5)cc4)nn32)CC1  inhibition (cell-free assay; 1 µM): 14%
C[C@H]1CC[C@H](n2c3cnccc3c3cnc(Nc4ccc5c(n4)CCN(C(=O)CO)C5)nc32)CC1  remaining binding (binding; 1 µM): 100%
